Measurements taken from ChEMBL document CHEMBL1154726, “Exploring the effect of 2,3,4-trimethoxy-phenyl moiety as a component of indolephenstatins” (Eur J Med Chem, 2010).
pIC50: −log10 of the molar value.

Columns and labels:
Bos taurus [1] = organism: Bos taurus; experiment: Inhibition of calf brain tubulin polymerization at 30 uM after 20 mins
Summary of the method: (§1)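 Single-concentration screen of tubulin assembly using calf brain MTP at 1.0 mg/mL in 0.1 M MES, 1 mM EGTA, 1 mM MgCl2, 1 mM β-ME, 1.5 mM GTP, pH 6.7, 4% DMSO, with a no-ligand control. Samples were preincubated 30 min at 20 °C and 10 min on ice, then warmed from 4 °C to 37 °C. Percent inhibition of the turbidity increase was taken after 20 min.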

[2] = Inhibition of calf brain tubulin polymerization after 20 mins; parameters: species or system Bos taurus
Summary of the method: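 Microtubule protein was purified from calf brain by two cycles of temperature-dependent assembly/disassembly. Assay mix: 1.0 mg/mL MTP in 0.1 M MES, 1 mM EGTA, 1 mM MgCl2, 1 mM β-ME, 1.5 mM GTP, pH 6.7, 4% DMSO, with a no-ligand control. Samples were preincubated 30 min at 20 °C, chilled 10 min on ice, then assembled by a shift from 4 °C to 37 °C and followed by turbidity. IC50 at 20 min came from exponential fits of TPI% versus concentration, with ≥2 independent experiments on different MTP preparations.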

HeLa = experiment: Cytotoxicity against human HeLa cells after 72 hrs by XTT assay; type: functional, cell-based
HL-60 = experiment: Cytotoxicity against human HL60 cells after 72 hrs by XTT assay; type: functional, cell-based; conditions: HL-60, 72 h
Summary of the method: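 XTT proliferation assay. Adherent cells were seeded and left 24 h at 37 °C in humidified 5% CO2/95% air to attach. HL-60 cells were seeded at 3 × 10³ cells/well. Cells were exposed to a range of compound concentrations for 72 h under the same atmosphere, then incubated a further 4 h. Formazan was read at 490 nm against a 655 nm reference. IC50 is the concentration giving 50% inhibition of proliferation.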

A549 = experiment: Cytotoxicity against human A549 cells after 72 hrs by XTT assay; type: functional, cell-based; conditions: A549, 72 h
HT-29 = experiment: Cytotoxicity against human HT-29 cells after 72 hrs by XTT assay; type: functional, cell-based; conditions: HT-29, 72 h
Bos taurus [3] = organism: Bos taurus; experiment: Inhibition of calf brain tubulin polymerization at 20 uM after 20 mins
Summary of the method: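 Single-concentration screen of tubulin assembly using calf brain MTP at 1.0 mg/mL in 0.1 M MES, 1 mM EGTA, 1 mM MgCl2, 1 mM β-ME, 1.5 mM GTP, pH 6.7, 4% DMSO, with a no-ligand control. Samples were preincubated 30 min at 20 °C and 10 min on ice, then warmed from 4 °C to 37 °C.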

Bos taurus [4] = organism: Bos taurus; experiment: Inhibition of calf brain tubulin polymerization at 40 uM after 20 mins; summary of the method: as §1

| Structure (SMILES) | inhibition (Bos taurus [1]) [%] | pIC50 [2] | pIC50 (HeLa) | pIC50 (HL-60) | pIC50 (A549) | pIC50 (HT-29) | inhibition (Bos taurus [3]) [%] | inhibition (Bos taurus [4]) [%] |
| --- | --- | --- | --- | --- | --- | --- | --- | --- |
| CCn1ccc2cc(/C(=N/O)c3ccc(OC)c(OC)c3OC)ccc21 | 52 | 4.37 | 5.70 | 5.70 | < 5.00 | 5.70 |  |  |
| COc1ccc(/C(=N\NC(C)=O)c2ccc3c(ccn3C)c2)c(OC)c1OC |  |  | 6.00 | 5.70 | < 5.00 | 5.70 | 22 |  |
| COc1ccc(/C(=N\OC(C)=O)c2ccc3c(ccn3C)c2)c(OC)c1OC | 20 |  | 6.00 | 6.24 | < 5.00 | 5.82 |  |  |
| COc1ccc(C(=O)c2ccc(OC)c(OC)c2OC)cc1O |  |  |  |  |  |  | 19 |  |
| COc1ccc(C(=O)c2cc(OC)c(OC)c(OC)c2)cc1O [PHENSTATIN] |  | 5.60 |  | 7.52 |  |  | 97 |  |
| CCn1ccc2cc(/C(=N\NC)c3ccc(OC)c(OC)c3OC)ccc21 | 17 |  | 6.54 |  | 5.72 | 5.92 |  |  |
| CCn1ccc2cc(/C(=N/N)c3ccc(OC)c(OC)c3OC)ccc21 |  |  |  | 5.70 | < 5.00 | < 5.00 | 12 |  |
| COc1cc(C(=O)c2ccc3c(ccn3C)c2)cc(OC)c1OC |  | 5.16 |  |  |  |  |  | 98 |
| COc1ccc(/C(=N\N)c2ccc3c(ccn3C)c2)c(OC)c1OC |  |  | 5.70 | 5.70 | < 5.00 | 5.70 | 25 |  |
| CCn1ccc2cc(C(=O)c3ccc(OC)c(OC)c3OC)ccc21 |  | 5.25 | 6.38 | 5.30 | < 5.00 | 5.70 | 47 |  |
| CCn1ccc2cc(C(O)c3ccc(OC)c(OC)c3OC)ccc21 (configuration not stated) |  |  | > 6.00 | < 5.00 | < 5.00 | < 5.00 | -0 |  |
| COc1ccc(C(=O)c2ccc3c(ccn3C)c2)c(OC)c1OC |  | 6.40 | 7.77 |  | 6.29 | 7.68 | 98 |  |
| COc1ccc(/C=C\c2cc(OC)c(OC)c(OC)c2)cc1O [COMBRETASTATIN A4] |  | 5.52 |  |  |  |  |  |  |
| COc1ccc(/C(=N\O)c2ccc3c(ccn3C)c2)c(OC)c1OC | 82 | 5.05 | 7.12 |  | 6.00 | 6.57 |  |  |
| CCn1ccc2cc(/C(=N/OC(C)=O)c3ccc(OC)c(OC)c3OC)ccc21 |  |  |  |  |  |  | 29 |  |
| CCn1ccc2cc(/C(=N/NC(C)=O)c3ccc(OC)c(OC)c3OC)ccc21 |  |  |  |  |  |  | 5 |  |
| CN/N=C(/c1ccc2c(ccn2C)c1)c1ccc(OC)c(OC)c1OC |  |  | 6.00 | 6.00 | < 5.00 | 5.70 | -0 |  |
| COc1ccc(C(O)c2ccc3c(ccn3C)c2)c(OC)c1OC (configuration not stated) |  |  | 5.62 |  | < 5.00 |  | 9 |  |
